Experiment [1] concerns the target T1, Endothelin-1 receptor (Sus scrofa) (UniProt Q29010).
T1 sequence (whole entry): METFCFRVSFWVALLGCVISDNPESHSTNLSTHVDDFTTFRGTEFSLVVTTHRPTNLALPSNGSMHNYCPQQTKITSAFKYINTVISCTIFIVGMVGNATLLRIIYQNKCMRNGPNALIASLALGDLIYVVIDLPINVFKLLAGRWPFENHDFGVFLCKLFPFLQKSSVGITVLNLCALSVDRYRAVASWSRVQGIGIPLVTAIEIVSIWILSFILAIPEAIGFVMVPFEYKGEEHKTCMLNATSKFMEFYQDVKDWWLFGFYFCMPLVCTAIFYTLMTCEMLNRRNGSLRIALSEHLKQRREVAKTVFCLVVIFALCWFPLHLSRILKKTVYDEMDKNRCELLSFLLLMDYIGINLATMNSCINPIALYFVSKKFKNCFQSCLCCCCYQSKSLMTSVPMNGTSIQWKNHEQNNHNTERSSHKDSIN
Kind of experiment: Endothelin A receptor agonist activity as maximum vasoconstriction in porcine coronary artery. It is filed as functional, tissue-based. The essentials: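 Porcine right coronary artery, endothelium-denuded helical strips in Krebs-Henseleit, 37 °C, isometric tension. Compound applied cumulatively, up to 1 μM. Maximal contraction expressed as % of 60 mM KCl-induced tension; n in parentheses.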

The next experiment deals with T2, Endothelin-1 receptor (Sus scrofa, UniProt Q29010).
T2 sequence (Q29010 whole entry): T1 sequence (whole entry)
Kind of experiment: Tested for the competitive binding versus [125I]- ET-1 determined in porcine cardiac ventricular membrane for Endothelin A receptor. The essentials:
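Membranes (porcine cardiac ventricle at 12 μg/mL for ETA; bovine cerebrum at 150 μg/mL for ETB) in pH 7.2 Tris/EGTA/Mg acetate/0.1% BSA buffer with protease inhibitors. Incubated with 100 pM [125I]ET-1 and varied compound for 1 h at 25 °C, then filtered and counted by gamma counter. IC50 given as mean ± SEM of ≥3 determinations.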

The structures appear in SMILES notation. pIC50: −log10 of the molar value.

`CC[C@H](C)[C@H](NC(=O)[C@H](CC(C)C)NC(=O)[C@H](CC(=O)O)NC(=O)[C@H](CC(C)C)NC(=O)[C@H](Cc1c[nH]cn1)NC(=O)[C@@H]1CSSC[C@@H](N)C(=O)N[C@@H](CO)C(=O)N[C@@H]2CSSC[C@@H](NC(=O)[C@H](CCC(=O)O)NC(=O)[C@@H](CCCCN)NC(=O)[C@H](CC(=O)O)NC(=O)[C@@H](CCSC)NC(=O)[C@H](CC(C)C)NC(=O)[C@@H](CO)NC(=O)[C@H](CO)NC2=O)C(=O)N[C@@H](C(C)C)C(=O)N[C@H](Cc2ccc(O)cc2)C(=O)N[C@@H](Cc2ccccc2)C(=O)N1)C(=O)N[C@@H](Cc1c[nH]c2ccccc12)C(=O)O` yielded a Max vasoconstriction in experiment [1] of 73.
Still for that read-out and setting: to `CC[C@H](C)[C@H](NC(=O)[C@H](CC(C)C)NC(=O)[C@H](CC(C)C)NC(=O)[C@H](Cc1c[nH]cn1)NC(=O)[C@@H]1CSSC[C@@H](N)C(=O)N[C@@H](CO)C(=O)N[C@@H]2CSSC[C@@H](NC(=O)[C@H](CCC(=O)O)NC(=O)[C@@H](CCCCN)NC(=O)[C@H](CC(=O)O)NC(=O)[C@@H](CCSC)NC(=O)[C@H](CC(C)C)NC(=O)[C@@H](CO)NC(=O)[C@H](CO)NC2=O)C(=O)N[C@@H](C(C)C)C(=O)N[C@H](Cc2ccc(O)cc2)C(=O)N[C@@H](Cc2ccccc2)C(=O)N1)C(=O)N[C@H](C(=O)N[C@@H](Cc1c[nH]c2ccccc12)C(=O)O)[C@@H](C)CC` belongs 0; to `CC[C@H](C)[C@H](NC(=O)[C@@H](NC(=O)[C@@H](NC(=O)[C@H](CC(C)C)NC(=O)[C@H](Cc1c[nH]cn1)NC(=O)[C@@H]1CSSC[C@@H](N)C(=O)N[C@@H](CO)C(=O)N[C@@H]2CSSC[C@@H](NC(=O)[C@H](CCC(=O)O)NC(=O)[C@@H](CCCCN)NC(=O)[C@H](CC(=O)O)NC(=O)[C@@H](CCSC)NC(=O)[C@H](CC(C)C)NC(=O)[C@@H](CO)NC(=O)[C@H](CO)NC2=O)C(=O)N[C@@H](C(C)C)C(=O)N[C@H](Cc2ccc(O)cc2)C(=O)N[C@@H](Cc2ccccc2)C(=O)N1)[C@@H](C)O)C(C)C)C(=O)N[C@@H](Cc1c[nH]c2ccccc12)C(=O)O`, 128.
In experiment [1], `CC[C@H](C)[C@H](NC(=O)[C@H](CC(=O)O)NC(=O)[C@H](CC(C)C)NC(=O)[C@H](Cc1c[nH]cn1)NC(=O)[C@@H]1CSSC[C@@H](N)C(=O)N[C@H](CO)C(=O)N[C@H]2CSSC[C@@H](NC(=O)[C@H](CCC(=O)O)NC(=O)[C@H](CCCCN)NC(=O)[C@@H](CC(=O)O)NC(=O)[C@H](CCSC)NC(=O)[C@@H](CC(C)C)NC(=O)[C@H](CO)NC(=O)[C@@H](CO)NC2=O)C(=O)N[C@@H](C(C)C)C(=O)N[C@H](Cc2ccc(O)cc2)C(=O)N[C@@H](Cc2ccccc2)C(=O)N1)C(=O)N[C@H](C(=O)N[C@@H](Cc1c[nH]c2ccccc12)C(=O)O)[C@@H](C)CC` came in with a Max vasoconstriction of 120.
`CCC[C@H](NC(=O)[C@@H](NC(=O)[C@H](CC(C)C)NC(=O)[C@H](Cc1cnc[nH]1)NC(=O)[C@@H]1CSSC[C@H](N)C(=O)N[C@@H](CO)C(=O)N[C@H]2CSSC[C@H](NC(=O)[C@H](CCC(=O)O)NC(=O)[C@H](CCCCN)NC(=O)[C@H](CC(=O)O)NC(=O)[C@H](CCSC)NC(=O)[C@H](CC(C)C)NC(=O)[C@H](CO)NC(=O)[C@H](CO)NC2=O)C(=O)N[C@@H](C(C)C)C(=O)N[C@@H](Cc2ccc(O)cc2)C(=O)N[C@@H](Cc2ccccc2)C(=O)N1)[C@@H](C)O)C(=O)N[C@H](C(=O)N[C@@H](Cc1c[nH]c2ccccc12)C(=O)O)[C@@H](C)CC`: at Endothelin-1 receptor, the negative-log IC50 (pIC50) (commonly the negative decadic logarithm of the IC50, by convention in mol/L) was 9.70.
Same read-out and setting: the figure for `CC[C@H](C)[C@H](NC(=O)[C@@H](NC(=O)[C@@H](NC(=O)[C@H](CC(C)C)NC(=O)[C@H](Cc1c[nH]cn1)NC(=O)[C@@H]1CSSC[C@H](N)C(=O)N[C@@H](CO)C(=O)N[C@H]2CSSC[C@H](NC(=O)[C@H](CCC(=O)O)NC(=O)[C@H](CCCCN)NC(=O)[C@H](CC(=O)O)NC(=O)[C@H](CCSC)NC(=O)[C@H](CC(C)C)NC(=O)[C@H](CO)NC(=O)[C@H](CO)NC2=O)C(=O)N[C@@H](C(C)C)C(=O)N[C@@H](Cc2ccc(O)cc2)C(=O)N[C@@H](Cc2ccccc2)C(=O)N1)[C@@H](C)O)C(C)C)C(=O)N[C@@H](Cc1c[nH]c2ccccc12)C(=O)O` is 9.74.
